Measured values from publication PMC7145530 (Nucleic Acids Research, 2019).

T1: ALKBH3 (Homo sapiens, UniProt Q96Q83)
T1 sequence (Q96Q83 1-286): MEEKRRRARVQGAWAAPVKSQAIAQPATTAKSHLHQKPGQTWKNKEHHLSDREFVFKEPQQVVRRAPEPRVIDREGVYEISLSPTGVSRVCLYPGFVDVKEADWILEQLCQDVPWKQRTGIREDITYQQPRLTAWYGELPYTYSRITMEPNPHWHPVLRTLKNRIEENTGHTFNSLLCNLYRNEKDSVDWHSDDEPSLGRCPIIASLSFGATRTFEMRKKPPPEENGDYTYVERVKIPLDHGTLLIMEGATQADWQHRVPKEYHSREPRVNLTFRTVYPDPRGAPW

B1: ΔNTD: remaining amino acid residues (67–376) of RAD51C (protein)
chain: ECLTNKPRYAGTSESHKKCTALELLEQEHTQGFIITFCSALDDILGGGVPLMKTTEICGAPGVGKTQLCMQLAVDVQIPECFGGVAGEAVFIDTEGSFMVDRVVDLATACIQHLQLIAEKHKGEEHRKALEDFTLDNILSHIYYFRCRDYTELLAQVYLLPDFLSEHSKVRLVIVDGIAFPFRHDLDDLSLRTRLLNGLAQQMISLANNHRLAVILTNQMTTKIDRNQALLVPALGESWGHAATIRLIFHWDRKQRLATLYKSPSQKECTVLFQIKPQGFRDTVVTSACSLQTEGSLSTRKRSRDPEEEL
modifications: left off: Gal4 activation domain, end not stated, kept
B2: RAD51C-NTD: NTD consisting of 1–66 amino acid residues (protein)
chain: MRGKTFRFEMQRDLVSFPLSPAVRVKLVSAGFQTAEELLEVKPSELSKEVGISKAEALETLQIIRR
modifications: left off: Gal4 activation domain, end not stated, kept
B3: RAD51CΔ1–18 (protein)
chain: LSPAVRVKLVSAGFQTAEELLEVKPSELSKEVGISKAEALETLQIIRRECLTNKPRYAGTSESHKKCTALELLEQEHTQGFIITFCSALDDILGGGVPLMKTTEICGAPGVGKTQLCMQLAVDVQIPECFGGVAGEAVFIDTEGSFMVDRVVDLATACIQHLQLIAEKHKGEEHRKALEDFTLDNILSHIYYFRCRDYTELLAQVYLLPDFLSEHSKVRLVIVDGIAFPFRHDLDDLSLRTRLLNGLAQQMISLANNHRLAVILTNQMTTKIDRNQALLVPALGESWGHAATIRLIFHWDRKQRLATLYKSPSQKECTVLFQIKPQGFRDTVVTSACSLQTEGSLSTRKRSRDPEEEL
modifications: left off: Gal4 activation domain, end not stated, kept
B4: RAD51CΔ19–32 (protein)
chain: MRGKTFRFEMQRDLVSFPQTAEELLEVKPSELSKEVGISKAEALETLQIIRRECLTNKPRYAGTSESHKKCTALELLEQEHTQGFIITFCSALDDILGGGVPLMKTTEICGAPGVGKTQLCMQLAVDVQIPECFGGVAGEAVFIDTEGSFMVDRVVDLATACIQHLQLIAEKHKGEEHRKALEDFTLDNILSHIYYFRCRDYTELLAQVYLLPDFLSEHSKVRLVIVDGIAFPFRHDLDDLSLRTRLLNGLAQQMISLANNHRLAVILTNQMTTKIDRNQALLVPALGESWGHAATIRLIFHWDRKQRLATLYKSPSQKECTVLFQIKPQGFRDTVVTSACSLQTEGSLSTRKRSRDPEEEL
modifications: left off: Gal4 activation domain, end not stated, kept
B5: RAD51CΔ33–41 (protein)
chain: MRGKTFRFEMQRDLVSFPLSPAVRVKLVSAGFKPSELSKEVGISKAEALETLQIIRRECLTNKPRYAGTSESHKKCTALELLEQEHTQGFIITFCSALDDILGGGVPLMKTTEICGAPGVGKTQLCMQLAVDVQIPECFGGVAGEAVFIDTEGSFMVDRVVDLATACIQHLQLIAEKHKGEEHRKALEDFTLDNILSHIYYFRCRDYTELLAQVYLLPDFLSEHSKVRLVIVDGIAFPFRHDLDDLSLRTRLLNGLAQQMISLANNHRLAVILTNQMTTKIDRNQALLVPALGESWGHAATIRLIFHWDRKQRLATLYKSPSQKECTVLFQIKPQGFRDTVVTSACSLQTEGSLSTRKRSRDPEEEL
modifications: left off: Gal4 activation domain, end not stated, kept

target: T1, ALKBH3; assay: Yeast two-hybrid with ALKBH3; format: binding; conditions: strain pJ69-4A; growth on dropout plates and lacZ reporter
Procedure, shortened: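 Full-length ALKBH2 or ALKBH3 fused to Gal4 binding domain (pGBKT7) was co-transformed with Gal4 activation domain (pACT2) fusions of RAD51, RAD51B, RAD51C, RAD51D, XRCC2 or XRCC3, or empty vectors. Transformants were selected on SD -Leu -Trp plates at 30°C for 2–3 days, then spotted on -His (triple) or -His -Ade (quadruple) dropout plates. lacZ was scored qualitatively by X-gal filter assay.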

Row | Molecule | yeast two-hybrid interaction with ALKBH3
1 | B1 | completely abrogated the interaction
2 | B2 | robust interaction
3 | B3 | remained unaffected
4 | B4 | remained unaffected
5 | B5 | partially affected
